Measurements gathered from unrelated publications.
Target: cAMP-dependent protein kinase catalytic subunit alpha (PRKACA, Homo sapiens, UniProt P17612)

SMILES | assay | setting | remaining binding
COc1ccc2c(c1)O[C@@H](c1ccc(OC)c(OC)c1)C[C@H]2NC(=O)C1(c2ccc3c(c2)OC(F)(F)O3)CC1 | cell-free assay, competition with immobilised ligand | 1 µM | 100%
CCN1CCN(Cc2ccc(C(=O)Nc3ccc(C)c(Oc4ccc5c(c4)CC(=O)N5)c3)cc2C(F)(F)F)CC1 | binding, competition with immobilised ligand | 1 µM | 100%
Cc1c(NC(=O)c2cc(C(N)=O)nc3cc(F)ccc23)c(C(F)(F)F)nn1Cc1ccc(C#N)cc1 | cell-free assay, competition with immobilised ligand | 1 µM | 78%
O=C(NCC1CCOCC1)c1n[nH]cc1NC(=O)c1c(F)cccc1F | binding, competition with immobilised ligand | 1 µM | 100%
O=C(c1ccc(Nc2ncc(Cl)c(-c3cc4ccccc4s3)n2)cc1)N1CCC(N2CCCC2)CC1 | binding, competition with immobilised ligand | 1 µM | 90%
COc1ncc2cc3ccccc3nc2c1C#N | cell-free assay, competition with immobilised ligand | 5 µM | 100%
COCCOc1nc(-c2ccc(Cl)nc2)nc2c1CN(C(=O)c1ncn3ccccc13)CC2 | cell-free assay, competition with immobilised ligand | 0.1 µM | 82%
O=C(c1ccc(Nc2nccc(-c3cc4ccccc4s3)n2)cc1)N1CCC(N2CCCC2)CC1 | binding, competition with immobilised ligand | 1 µM | 100%
c1cnn2ncc(-c3ccnc(N4CCC45COC5)n3)c2c1 | binding | 1 µM | 100%
Nc1ncc2c(n1)-c1c([nH]c3ccc(C#CC4CC4)cc13)CCCC2 | binding, competition with immobilised ligand | 1 µM | 86%
Cc1cnc(Nc2ccc(C(=O)N3CCC(N4CCCC4)CC3)cc2)nc1-c1cc2ccccc2s1 | binding, competition with immobilised ligand | 1 µM | 67%
O=C(N[C@H]1CCCCC/C=C\C2C[C@@]2(C(=O)O)NC(=O)[C@@H]2C[C@@H](Oc3ccncc3)CN2C1=O)OC1CCCC1 (stereo partly drawn) | cell-free assay, competition with immobilised ligand | 1 µM | 92%
CNC(=O)[C@@H]1CC[C@@H](n2c(-c3ccc4cnccc4c3)nc3ccc(C(=O)NCc4cccc(C(N)=O)c4)cc32)C1 | binding, competition with immobilised ligand | 1 µM | 100%
c1cncc(-c2cccc(Nc3nccc(NC4CCCCC4)n3)c2)c1 | binding, competition with immobilised ligand | 10 µM | 50%
O=C(O)c1cc(-c2ccc(C3CCNCC3)cc2)c2ccc(-c3ccc(C(F)(F)F)cc3)cc2c1 | cell-free assay, competition with immobilised ligand | 1 µM | 100%
CN(C)c1ncc(F)c(-c2cnn3ncccc23)n1 | binding | 1 µM | 86%
C[C@@H]1CN(c2ccc3ncc(-c4ccc5[nH]nc(C6CC6)c5c4)n3n2)C[C@H](C)O1 | binding, competition with immobilised ligand | 0.5 µM | 100%
C[C@H]1CCN(c2nccc(-c3cnn4ncccc34)n2)C1 | binding | 1 µM | 100%
C=CC(=O)N1CCC(C(=O)NCC(=O)N2CCN(c3nc(-c4cnc(N)nc4C(F)F)nc(N4CCOCC4)n3)CC2)CC1 | binding, competition with immobilised ligand | 1 µM | 100%
CNC(=O)c1ccc(Nc2ncc(C(F)(F)F)c(NCc3nccnc3N(C)S(C)(=O)=O)n2)cc1 | cell-free assay, competition with immobilised ligand | 0.1 µM | 100%
CN(C)c1nccc(-c2cnn3ncccc23)n1 | binding | 1 µM | 100%
